# A selection: hits, their analogues and other compounds. The true share with any hit is near 3.1%.
# miR-122 sensor: miR-122 Renilla sensor signal increase in Huh7, primary screen, miR-122 inhibitor project, cell-based, single point, plate reader; 340,000 tested, 0.3% active; AID 602342, 2012; Huh7 miR-122 Renilla luciferase sensor, 48 h; neutral wells = 0, positive control = 100; activation (reporter increase), % at 12.5 µM;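 active = mean replicate activation score at least 90 and every replicate individually at or above 90; inconclusive = only one of the two criteria met; inactive = neither criterion met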;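 note: higher luciferase means less miR-122 activity so hits act as miR-122 inhibitors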
# Ecoli rRNA inh: reduced GFP signal of wild-type E. coli, primary screen, bacterial rRNA inhibitor project, GFP/RFP fluorescence, OD600, single point. E. coli WT GFP vs humanized-ribosome RFP mutants, 24 h; hits give low values; DMSO median 0, no signal -100. GFP signal change (wild-type ribosome), % (concentration not given with the values). 350,000 tested, 1.6% active. AID 720706, 2013;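 active = significant combined selectivity score with lowered wild-type GFP, culture density cut under 30%, mutant RFP and density less affected; inactive = any of these conditions unmet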
# E-selectin induc: E-selectin induction in HUVECs, primary screen, imaging, HUVEC, immunofluorescence imaging, single point; normalized: neutral wells 0, TNF-alpha wells 100; activation, % at 7.58 µM; P16581; 260,000 tested, 0.37% active;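 active = mean E-selectin-positive cell signal at least 10% of the positive control, reached in at least 60% of replicates, without over 20% cell loss; inconclusive = no rule given, readout overlaps actives, possibly toxicity-flagged; inactive = the rest, including those meeting only one limit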
# Target sequence (P16581 whole entry, looked up): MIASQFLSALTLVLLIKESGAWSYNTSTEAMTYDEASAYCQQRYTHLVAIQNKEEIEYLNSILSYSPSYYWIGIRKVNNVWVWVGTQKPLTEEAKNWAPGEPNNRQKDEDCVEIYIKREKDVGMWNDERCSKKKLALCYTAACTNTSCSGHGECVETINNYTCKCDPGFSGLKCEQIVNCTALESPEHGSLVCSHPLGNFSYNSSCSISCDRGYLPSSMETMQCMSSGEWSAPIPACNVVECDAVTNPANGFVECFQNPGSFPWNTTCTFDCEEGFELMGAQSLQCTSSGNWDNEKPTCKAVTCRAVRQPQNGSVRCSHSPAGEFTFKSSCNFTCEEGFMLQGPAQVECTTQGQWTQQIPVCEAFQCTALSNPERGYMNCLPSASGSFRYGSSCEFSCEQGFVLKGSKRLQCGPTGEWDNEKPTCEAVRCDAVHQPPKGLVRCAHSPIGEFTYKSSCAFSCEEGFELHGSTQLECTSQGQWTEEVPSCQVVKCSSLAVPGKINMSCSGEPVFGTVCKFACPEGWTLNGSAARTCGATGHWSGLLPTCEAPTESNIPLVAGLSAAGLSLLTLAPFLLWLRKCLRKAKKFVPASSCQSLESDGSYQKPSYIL
#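 material = human umbilical vein endothelial cells (HUVEC), E-selectin induction | quantity = 3,000 cells/well | medium = EGM-2 growth medium on 0.1% gelatin-coated wells | technique = immunofluorescence imaging | read-out basis = % PE-positive cells | control set = TNF-alpha positive control, DMSO neutral control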
# DENV2 CPE rescue: inhibitors of DENV2 cytopathic effect, primary screen, cell-based, plate reader, single concentration; DENV2-infected cells, cytopathic effect rescue; CPE inhibition, % at 9.99 µM; 350,000 tested, 1.7% active; in the data active = CPE inhibition above about 20%, passing the limit was not always enough; inconclusive = no clear call, values can overlap the other calls; tested in BHK-21 cells;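 note: 0% = median of neutral control wells and 100% = median of positive control wells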
# Cneo AK release: Cryptococcus neoformans cell lysis inducers, primary screen, AK release luminescence, single concentration. AID 651654, 2012. C. neoformans lysis, adenylate kinase release luminescence, 4 h; normalised: neutral wells 0, clomiphene wells 100. lysis activity, % at 15 µM. 360,000 tested, 0.2% active;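 active = mean lysis activity across replicates of at least 80%, whatever share of replicates individually reach that level; inactive = mean lysis activity below 80%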
#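 read-out = cell lysis signal | test system = log-phase Cryptococcus neoformans yeast cells | input = cells at 5 × 10^6 per mL | medium = fresh YPD growth medium | signal = luminescent adenylate kinase detection reagent | timing = 4 h at 37 °C static, read 1 h later | dosing = single dose | controls = Clomiphene as positive lysis control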
# Numbers without * were called inactive; u = inconclusive; x = no result shown; ! = repeats disagree; [ ] = remark or other dose.
SMILES,miR-122 sensor,Ecoli rRNA inh,E-selectin induc,DENV2 CPE rescue,Cneo AK release
COc1ccc(S(=O)(=O)N(C)C[C@@H]2Oc3c(NC(=O)c4ccc(-c5nccs5)cc4)cccc3C(=O)N([C@H](C)CO)C[C@@H]2C)cc1,-1[16.7 µM],-3,x,9,2
C[C@H](O)C#Cc1ccc([C@H]2[C@@H](CO)N3CCCCN(CC4CC4)C[C@H]23)cc1,23[16.7 µM],0,0,23*,-5
C[C@@H]1CN([C@@H](C)CO)C(=O)Cc2cc(NC(=O)Cn3cnnn3)ccc2O[C@H]1CN(C)Cc1ccc(Oc2ccccc2)cc1,-15[16.7 µM],-40,283*,0,2
COc1ccc(S(=O)(=O)N(C)C[C@@H]2Oc3c(NC(=O)C4CCCCC4)cccc3C(=O)N([C@H](C)CO)C[C@@H]2C)cc1,2[16.7 µM],-2,0,20*,1
CC(=O)N(C)C[C@@H]1Oc2ccccc2CC(=O)N(C)C[C@H]1C,x,1,x,x,x
Fc1ccccc1CSc1ccc(-c2ccco2)nn1,x,2,4,-7,x
CC(=O)NC[C@@H]1[C@@H](c2ccc(-c3cccnc3)cc2)[C@H](CO)N1C(=O)C1CCC1,0[16.7 µM],-3,0,31*,0
CCOc1cc(-c2nc3ccccc3s2)ccc1O,7,-35*,0,2,6
O=C(O)c1ccc(C(=O)Nc2ccc(F)cc2)cc1,4,2,0,-3,1
COC(=O)C[C@@H]1OC[C@H](Cc2ccccc2)N1S(=O)(=O)c1ccc(C)cc1,x,x,0,21*,x
Cc1c(Cl)cccc1NC(=O)CC1Oc2ccccc2NC1=O (stereo not drawn),x,11,x,35*,x
CS(=O)(=O)N1C2CN(CC3CC3)CC1C2c1ccc(Br)cc1 (stereo not drawn),x,-2,x,x,x
O=C(COC(=O)c1cc(Cl)nc2ccccc12)c1ccc(Cl)cc1,12,3,0,63*,5
O=C(Nc1cccc(F)c1)N1[C@@H]2CNC[C@H]1C2c1ccc(-c2cccc(F)c2)cc1 (stereo partly drawn),x,-60,0,0,x
CN(C)C(=O)c1cccc(-c2ccc3c(c2)[C@@H]2[C@@H](CCN2C(=O)Cc2ccncc2)[C@@H](CO)N3)c1,-10[16.7 µM],6,0,104*,1
COc1ccccc1CN1C[C@H](C)[C@H](OC)CN(C)C(=O)c2cc(NC(C)=O)ccc2OC[C@H]1C,x,3,0,6,-2
CCOC(=O)[C@]12CCCC=C1N(CCc1ccc(OC)c(OC)c1)C(=O)[C@H](CC(=O)NCCCN1CCCC1=O)C2,x,15,0,-3,x
COc1ccc2c3c([nH]c2c1)[C@@H](CO)N(C(=O)Nc1ccc(F)cc1)CC31CCN(S(=O)(=O)c2cccc(F)c2)CC1,x,-1,0,0,x
CCOC(=O)[C@@H]1[C@H]2COc3ccc(Br)cc3[C@@H]2N2C(=O)N(c3ccc(C)cc3)C(=O)[C@]12C,x,9,x,51*,3
CC(=O)N(C)C[C@@H]1Oc2cc(C3=CCCCC3)ccc2S(=O)(=O)N([C@H](C)CO)C[C@@H]1C,2[16.7 µM],-2,-1,x,x
O=C(CN1CCOCC1)N1CCCCN2[C@H](C1)[C@H](c1ccc(C#Cc3ccccc3F)cc1)[C@@H]2CO,-6[16.7 µM],8,0,43*,-1
Cc1c(C(=O)NCc2ccc(C#N)cc2)sc(=O)n1Cc1ccccn1,x,14,x,21*,-1
COc1cc(/C=C/C(=O)OCC(=O)N2CCC(C)CC2)ccc1O,x,-2,0,3,2
Cn1c(=O)c([N+](=O)[O-])c(NCCc2ccccc2)c2ccccc21,8,x,x,x,-1
O=C(C[C@H]1CC[C@@H]2[C@H](COC[C@H](O)CN2S(=O)(=O)c2cccc(F)c2)O1)Nc1ccccc1,2[16.7 µM],-2,0,3,0
Cc1[nH]c2ccccc2c1/C=N/Nc1ccccc1[N+](=O)[O-],x,-20*,0,-2,x
CNC(=O)C[C@H]1CC[C@@H]2[C@H](COc3ccc(NC(=O)Nc4cc(C)cc(C)c4)cc3C(=O)N2C)O1,-1[16.7 µM],4,0,-6,2
CCOc1ccc(NC(=S)NCc2cccnc2)cc1,-2,-20*,3,-2,-2

# Screening results as filed in PubChem.
